Data: publication PMC4969713 (Journal of Alzheimer's Disease, 2016)
Read-outs that look alike come from different tables or passages of the source.

Key:
BALB/c mice [1] = experiment: Morris water maze, scopolamine-induced amnesia; format: in vivo; settings: IP; AVN-101 0.2 mg/kg; Tacrine 3 mg/kg; donepezil 1 mg/kg; scopolamine 1.5 mg/kg
Procedure, shortened: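 Scopolamine-induced amnesia model in male BALB/c mice. Read-out was time spent in the quadrant where the escape platform had been during the two preceding training days, reported as mean ± SE.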

Caco-2 permeability = settings: human
male BALB/c mice [2] = experiment: Elevated Plus-Maze; format: in vivo; settings: IP, Buspirone 5 mg/kg; for locomotion (total number of arm visits): M1 5 or 20 mg/kg, M2 1 and 5 mg/kg; for anxiolytic effect (open/closed arm time and visits, defecations): M2 0.05, 0.5, 1.0, 5.0 mg/kg
Procedure, shortened: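 Elevated plus-maze in mice. Read-outs were open/closed arm time ratio, open/closed visit ratio, defecations and total visits. Each treated group was compared with the placebo group by Student t-test.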

femur bone marrow cells = experiment: Chromosomal aberrations in femur bone marrow cells; format: in vivo, mice; settings: 20 mg/kg PO single dose, males
Procedure, shortened: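 Mice 8–12 weeks old, male and female, were dosed orally with test compound or cyclophosphamide 20 mg/kg. Schedule was single dose with kill at 24 h, or qd for 5 days with kill 6 h after the last dose. Colchicine 4 mg/kg was given orally 2.5 h before decapitation. Femur marrow was put into 0.55% KCl at 37°C for 15 min, then spun. Scoring covered 100 metaphases per animal (500 per group), expressed as % aberrant cells.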

Monkeys (Macaca mulatta) = experiment: Q-T interval, monkeys; format: in vivo; settings: 15 mg/kg IV
male SHK mice = experiment: Apomorphine-induced disruption of pre-pulse inhibition; format: in vivo; settings: IP; apomorphine 20 mg/kg; Haloperidol 1 mg/kg
Procedure, shortened: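 Male SHK mice received apomorphine as the pro-psychotic agent to disrupt pre-pulse inhibition. Groups: untreated control, apomorphine alone, haloperidol 1 mg/kg as positive control, and test compound at several doses. Groups were compared with the apomorphine-only group by Student test.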

male BALB/c mice [3] = experiment: Elevated Platform test; format: in vivo; settings: IP; Lorazepam 0.05 mg/kg, AVN-101 0.2 mg/kg; initial 2 min
BALB/c mice [4] = experiment: Open Field test; format: in vivo; settings: IP; Lorazepam 0.05 mg/kg, AVN-101 0.2 mg/kg
Procedure, shortened: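 Male BALB/c mice received lorazepam 30 min or test compound 5 min before testing; controls received saline, with at least 8 per group. Time in the central zone was recorded during a 10-min exploration. Comparison with the control group used ANOVA with Fisher LSD.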

male BALB/c mice [5] = experiment: Novel object recognition, MK-801-induced; format: in vivo; settings: 0.2 mg/kg MK-801; memantine 10 mg/kg; SB-742457 0.2 or 1.0 mg/kg
Procedure, shortened: (§1)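 All drugs were dissolved in saline and given IP; control animals received saline vehicle. Each group had at least 8 male BALB/c mice. Read-out was novel object recognition index, reported as mean ± SE.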

BALB/c mice [6] = experiment: Passive avoidance, MK-801-induced amnesia, mice; format: in vivo; settings: IP
male BALB/c mice [7] = experiment: Novel object recognition, scopolamine-induced; format: in vivo; settings: 1.0 mg/kg scopolamine; memantine 10 mg/kg; SB-742457 0.2 or 1.0 mg/kg
Procedure, shortened: as §1

5-HT1B receptor = settings: cited from earlier work
5-HT2B receptor = 5-HT2B receptor (Homo sapiens, UniProt P41595); settings: cited from earlier work
5-HT2B receptor, sequence (P41595 whole entry): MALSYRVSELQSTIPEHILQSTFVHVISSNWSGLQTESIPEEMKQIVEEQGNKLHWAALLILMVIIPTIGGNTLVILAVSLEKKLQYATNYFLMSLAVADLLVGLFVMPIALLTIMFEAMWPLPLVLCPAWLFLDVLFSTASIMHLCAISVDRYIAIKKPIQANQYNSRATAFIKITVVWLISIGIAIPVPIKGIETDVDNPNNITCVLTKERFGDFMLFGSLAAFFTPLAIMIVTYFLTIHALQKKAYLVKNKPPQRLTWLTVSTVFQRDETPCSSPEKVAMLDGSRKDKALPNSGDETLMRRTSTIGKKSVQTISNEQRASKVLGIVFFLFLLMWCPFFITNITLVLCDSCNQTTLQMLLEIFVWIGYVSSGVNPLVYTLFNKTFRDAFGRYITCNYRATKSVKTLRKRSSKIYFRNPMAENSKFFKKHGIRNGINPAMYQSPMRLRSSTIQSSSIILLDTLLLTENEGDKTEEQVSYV

5-HT7 receptor [8] = target: T1, 5-HT7 receptor (Homo sapiens, UniProt P34969); settings: cited from earlier work
T1 sequence (P34969 whole entry): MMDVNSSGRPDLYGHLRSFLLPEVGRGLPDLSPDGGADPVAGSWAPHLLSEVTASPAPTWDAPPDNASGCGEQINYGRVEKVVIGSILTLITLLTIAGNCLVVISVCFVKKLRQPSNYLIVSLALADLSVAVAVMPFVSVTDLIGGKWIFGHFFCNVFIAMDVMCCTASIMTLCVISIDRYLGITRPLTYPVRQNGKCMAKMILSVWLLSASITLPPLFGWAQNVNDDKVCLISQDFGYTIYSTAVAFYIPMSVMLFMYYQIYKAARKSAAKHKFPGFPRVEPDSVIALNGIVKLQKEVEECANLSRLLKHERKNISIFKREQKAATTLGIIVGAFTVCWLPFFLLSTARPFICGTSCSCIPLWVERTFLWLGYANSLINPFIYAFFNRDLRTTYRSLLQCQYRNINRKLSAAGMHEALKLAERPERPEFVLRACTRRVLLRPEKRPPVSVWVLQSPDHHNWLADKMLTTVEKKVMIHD

5-HT1A receptor = 5-HT1A receptor (Homo sapiens, UniProt P08908); settings: Table 2; cited from earlier work
5-HT1A receptor, sequence (P08908 whole entry): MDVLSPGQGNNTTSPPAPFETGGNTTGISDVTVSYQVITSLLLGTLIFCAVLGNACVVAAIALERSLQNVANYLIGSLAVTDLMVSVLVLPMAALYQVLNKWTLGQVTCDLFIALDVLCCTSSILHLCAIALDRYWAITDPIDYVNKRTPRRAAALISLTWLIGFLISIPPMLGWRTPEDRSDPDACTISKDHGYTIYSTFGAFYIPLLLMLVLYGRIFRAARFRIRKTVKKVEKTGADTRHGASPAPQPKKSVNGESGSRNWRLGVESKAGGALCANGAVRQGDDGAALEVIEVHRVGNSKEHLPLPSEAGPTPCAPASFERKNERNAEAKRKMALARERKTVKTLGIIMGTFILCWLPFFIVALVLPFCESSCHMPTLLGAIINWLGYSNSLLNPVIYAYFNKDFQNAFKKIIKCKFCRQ

5-HT2A receptor [9] = target: T2, 5-HT2A receptor (Homo sapiens, UniProt P28223); settings: cited from earlier work
T2 sequence (P28223 whole entry): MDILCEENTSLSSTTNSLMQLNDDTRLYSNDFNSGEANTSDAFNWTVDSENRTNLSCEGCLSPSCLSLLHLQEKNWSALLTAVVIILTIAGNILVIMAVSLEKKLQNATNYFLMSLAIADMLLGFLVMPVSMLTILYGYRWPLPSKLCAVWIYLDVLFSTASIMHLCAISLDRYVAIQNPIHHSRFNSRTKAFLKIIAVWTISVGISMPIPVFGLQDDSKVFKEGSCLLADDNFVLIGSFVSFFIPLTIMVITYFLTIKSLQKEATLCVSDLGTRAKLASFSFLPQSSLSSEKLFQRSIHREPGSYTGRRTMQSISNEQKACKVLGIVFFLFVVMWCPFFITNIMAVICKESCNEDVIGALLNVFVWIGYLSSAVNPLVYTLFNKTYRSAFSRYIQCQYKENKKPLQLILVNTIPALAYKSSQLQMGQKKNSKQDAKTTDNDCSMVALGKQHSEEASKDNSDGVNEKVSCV

5-HT2C receptor [10] = target: T3, 5-HT2C receptor (Homo sapiens, UniProt P28335); settings: cited from earlier work
T3 sequence (P28335 33-458): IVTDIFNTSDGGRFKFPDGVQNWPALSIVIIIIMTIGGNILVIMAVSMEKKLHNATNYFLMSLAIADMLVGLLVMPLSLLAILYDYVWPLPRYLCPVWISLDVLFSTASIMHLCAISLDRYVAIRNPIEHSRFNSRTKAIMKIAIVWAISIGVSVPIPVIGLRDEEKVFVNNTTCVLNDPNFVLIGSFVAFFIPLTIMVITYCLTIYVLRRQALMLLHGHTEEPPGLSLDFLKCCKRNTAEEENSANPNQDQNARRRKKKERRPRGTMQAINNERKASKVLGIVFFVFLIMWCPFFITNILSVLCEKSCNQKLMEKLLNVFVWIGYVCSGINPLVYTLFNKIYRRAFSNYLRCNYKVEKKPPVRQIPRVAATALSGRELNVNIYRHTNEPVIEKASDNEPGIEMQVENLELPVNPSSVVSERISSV

5-HT7 receptor [11] = target: T1, 5-HT7 receptor; experiment: Radioligand binding competition, 5-HT7
male BALB/c mice [12] = settings: acute pre-dosing; cited from earlier work
male BALB/c mice [13] = experiment: Passive avoidance, scopolamine-induced amnesia, mice; format: in vivo; settings: highest dose tested, 1 mg/kg
hERG potassium channel = hERG potassium channel (Homo sapiens, UniProt Q12809); experiment: hERG single cell patch clamp in HEK cells; settings: potassium currents, patch clamp
hERG potassium channel, sequence (Q12809 whole entry): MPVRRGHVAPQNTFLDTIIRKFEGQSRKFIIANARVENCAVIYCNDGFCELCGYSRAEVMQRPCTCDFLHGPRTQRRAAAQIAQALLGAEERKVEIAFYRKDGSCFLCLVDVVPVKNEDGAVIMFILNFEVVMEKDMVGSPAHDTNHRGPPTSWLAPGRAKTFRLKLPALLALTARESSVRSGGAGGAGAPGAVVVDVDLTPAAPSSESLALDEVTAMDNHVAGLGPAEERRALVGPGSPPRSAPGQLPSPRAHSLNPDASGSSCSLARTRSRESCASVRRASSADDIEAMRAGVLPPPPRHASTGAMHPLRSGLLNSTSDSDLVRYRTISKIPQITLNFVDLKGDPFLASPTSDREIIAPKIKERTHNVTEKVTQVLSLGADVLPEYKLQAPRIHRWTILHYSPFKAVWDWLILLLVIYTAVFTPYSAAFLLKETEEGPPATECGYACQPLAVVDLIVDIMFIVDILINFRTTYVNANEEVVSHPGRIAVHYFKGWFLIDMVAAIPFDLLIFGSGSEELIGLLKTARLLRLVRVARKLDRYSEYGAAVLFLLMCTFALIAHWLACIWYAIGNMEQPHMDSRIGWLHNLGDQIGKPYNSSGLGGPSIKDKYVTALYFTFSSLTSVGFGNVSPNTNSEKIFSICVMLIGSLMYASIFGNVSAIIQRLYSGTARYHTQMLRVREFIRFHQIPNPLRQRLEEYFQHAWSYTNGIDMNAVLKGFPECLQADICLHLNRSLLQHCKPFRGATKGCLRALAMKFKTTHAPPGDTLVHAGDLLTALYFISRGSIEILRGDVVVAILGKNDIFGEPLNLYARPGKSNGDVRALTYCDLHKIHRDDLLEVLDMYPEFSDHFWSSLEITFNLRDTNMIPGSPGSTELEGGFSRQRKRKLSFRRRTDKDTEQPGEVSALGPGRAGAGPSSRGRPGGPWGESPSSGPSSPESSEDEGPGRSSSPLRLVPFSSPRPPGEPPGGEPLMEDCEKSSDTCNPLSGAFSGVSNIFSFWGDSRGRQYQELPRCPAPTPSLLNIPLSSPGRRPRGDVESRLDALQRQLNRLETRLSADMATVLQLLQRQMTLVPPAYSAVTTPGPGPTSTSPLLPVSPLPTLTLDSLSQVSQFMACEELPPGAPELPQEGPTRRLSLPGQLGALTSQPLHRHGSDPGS

5-HT2C receptor [14] = target: T3, 5-HT2C receptor; experiment: Radioligand binding competition, 5-HT2C
5-HT3 receptor = 5-HT3 receptor (Homo sapiens, UniProt P46098); experiment: Target panel binding, 5-HT3
5-HT3 receptor, sequence (P46098 24-478): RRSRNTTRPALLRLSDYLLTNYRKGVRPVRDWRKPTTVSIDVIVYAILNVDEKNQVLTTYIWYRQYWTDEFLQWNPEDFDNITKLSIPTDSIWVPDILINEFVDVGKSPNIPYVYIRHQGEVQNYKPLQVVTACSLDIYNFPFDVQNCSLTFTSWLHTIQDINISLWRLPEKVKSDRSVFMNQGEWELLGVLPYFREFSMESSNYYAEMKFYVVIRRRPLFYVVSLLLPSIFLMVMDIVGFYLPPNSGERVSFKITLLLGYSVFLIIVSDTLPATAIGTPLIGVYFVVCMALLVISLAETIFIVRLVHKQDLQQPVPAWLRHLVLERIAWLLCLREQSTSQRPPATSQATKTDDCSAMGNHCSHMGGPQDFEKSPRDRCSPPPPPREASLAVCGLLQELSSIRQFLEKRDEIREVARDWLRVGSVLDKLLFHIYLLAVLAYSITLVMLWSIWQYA

5-HT4 receptor = 5-HT4 receptor (Homo sapiens, UniProt Q13639); experiment: Target panel binding, 5-HT4
5-HT4 receptor, sequence (Q13639 whole entry): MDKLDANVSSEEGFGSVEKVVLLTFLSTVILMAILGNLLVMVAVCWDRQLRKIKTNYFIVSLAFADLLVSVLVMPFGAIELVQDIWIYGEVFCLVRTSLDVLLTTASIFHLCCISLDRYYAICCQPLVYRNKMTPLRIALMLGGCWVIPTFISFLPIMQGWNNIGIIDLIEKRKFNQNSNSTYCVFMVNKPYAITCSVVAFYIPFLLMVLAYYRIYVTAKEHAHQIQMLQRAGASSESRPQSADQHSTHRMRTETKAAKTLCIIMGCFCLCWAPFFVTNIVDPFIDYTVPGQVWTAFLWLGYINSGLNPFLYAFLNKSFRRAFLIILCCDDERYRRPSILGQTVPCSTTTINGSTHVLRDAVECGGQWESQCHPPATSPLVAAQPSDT

Adrenergic α2A = Adrenergic α2A (Homo sapiens, UniProt P08913); experiment: Radioligand competition, adrenergic α2A; format: binding
5-HT2A receptor [15] = target: T2, 5-HT2A receptor; experiment: Radioligand binding competition, 5-HT2A
5-HT6 receptor = 5-HT6 receptor (Homo sapiens, UniProt P50406); experiment: Radioligand binding competition, 5-HT6
5-HT6 receptor, sequence (P50406 whole entry): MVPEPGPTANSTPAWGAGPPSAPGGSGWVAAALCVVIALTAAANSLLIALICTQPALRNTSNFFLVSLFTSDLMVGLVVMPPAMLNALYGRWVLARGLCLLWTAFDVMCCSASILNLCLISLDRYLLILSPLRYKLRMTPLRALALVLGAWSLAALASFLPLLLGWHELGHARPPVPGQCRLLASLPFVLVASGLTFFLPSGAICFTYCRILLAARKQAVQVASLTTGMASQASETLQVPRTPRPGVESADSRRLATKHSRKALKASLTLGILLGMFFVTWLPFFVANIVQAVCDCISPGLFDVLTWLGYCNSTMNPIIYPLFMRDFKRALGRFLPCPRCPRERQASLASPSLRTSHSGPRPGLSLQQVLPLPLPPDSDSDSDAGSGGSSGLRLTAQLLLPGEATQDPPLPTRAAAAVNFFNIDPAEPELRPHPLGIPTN

Adrenergic α1A = Adrenergic α1A (Homo sapiens, UniProt P35348); experiment: Radioligand competition, adrenergic α1A; format: binding
Pharmacokinetics in dogs = format: in vivo, dogs (Beagle); settings: for AUC0 - >∞ / Cmax / T1/2 / Tmax: label = substance analyzed
[16] = Phase I pharmacokinetics, single PO dose; format: in vivo, human; settings: for AUC0 - >∞ / Cmax / T1/2: label = substance analyzed, Means ± SD
histamine H1 receptor = histamine H1 receptor (Homo sapiens, UniProt P35367); experiment: Radioligand binding competition, histamine H1
histamine H1 receptor, sequence (P35367 whole entry, species assumed): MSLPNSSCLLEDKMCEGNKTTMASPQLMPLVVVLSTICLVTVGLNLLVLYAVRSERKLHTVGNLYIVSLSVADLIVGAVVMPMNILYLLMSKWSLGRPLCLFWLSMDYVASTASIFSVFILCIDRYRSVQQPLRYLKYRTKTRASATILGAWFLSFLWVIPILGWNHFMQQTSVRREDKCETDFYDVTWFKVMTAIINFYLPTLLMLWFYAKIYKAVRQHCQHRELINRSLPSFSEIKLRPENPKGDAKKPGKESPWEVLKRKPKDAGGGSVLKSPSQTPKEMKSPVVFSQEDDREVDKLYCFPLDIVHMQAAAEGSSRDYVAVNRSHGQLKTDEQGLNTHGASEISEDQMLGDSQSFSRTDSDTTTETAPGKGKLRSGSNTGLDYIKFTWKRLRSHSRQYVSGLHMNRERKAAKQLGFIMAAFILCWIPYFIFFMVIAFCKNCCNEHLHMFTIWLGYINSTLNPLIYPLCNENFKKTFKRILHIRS

histamine H2 receptor = histamine H2 receptor (Homo sapiens, UniProt P25021); experiment: Radioligand binding competition, histamine H2

## Nc1c2c(nc3ccccc13)CCCC2 [Tacrine]
BALB/c mice [1]
  effect on scopolamine-induced amnesia (time in platform quadrant): significant prevention

## COC(=O)c1ccccc1-c1c2ccc(=N)cc-2oc2cc(N)ccc12 [Rhodamine123, reference compound]
Caco-2 permeability
  Papp: 0.6 ± 0.2 ×10⁻⁶ cm/s
  Papp B→A: 6.8 ± 0.4 ×10⁻⁶ cm/s

## O=C1CC2(CCCC2)CC(=O)N1CCCCN1CCN(c2ncccn2)CC1 [Buspirone, reference compound]
Male BALB/c mice [2]
  locomotion (total number of arm visits): had no effect on total number of arm visits
  anxiolytic effect (open/closed arm time and visits, defecations): clear anxiolytic effects

## O=P1(N(CCCl)CCCl)NCCCO1 (centres unmarked) [cyclophosphomide, reference compound]
Femur bone marrow cells
  Cells with multiple aberrations: 6.2%
  Total altered metaphases (%): 20.8 ± 1.8%
  cells with aberration, Double fragment: 0.4%
  cells with aberration, Single fragment: 19.8%
  cells with aberration, exchanges: 1.0%
  cells with aberration, gaps: 0.2%

## CCCCc1oc2ccccc2c1C(=O)c1cc(I)c(OCCN(CC)CC)c(I)c1 [amiodaron, reference compound]
Monkeys (Macaca mulatta)
  effect on heart rate: no effect on the heart rate

## O=C(CCCN1CCC(O)(c2ccc(Cl)cc2)CC1)c1ccc(F)cc1 [Haloperidol, reference compound]
Male SHK mice
  effect on apomorphine-induced disruption of PPI: able to prevent

## O=C1Nc2ccc(Cl)cc2C(c2ccccc2Cl)=NC1O (centres unmarked) [Lorazepam, reference compound]
Male BALB/c mice [3]
  duration of freezing behavior: significantly reduced duration of the freezing behavior
BALB/c mice [4]
  time spent in the central area: significant anxiolytic effect

## COc1cc2c(cc1OC)C(=O)C(CC1CCN(Cc3ccccc3)CC1)C2 (centres unmarked) [donepezil]
BALB/c mice [1]
  effect on scopolamine-induced amnesia (time in platform quadrant): not as effective

## CC12CC3CC(C)(C1)CC(N)(C3)C2 [memantine]
Male BALB/c mice [5]
  effect on deficit in novel object recognition: not statistically effective
BALB/c mice [6]
  effect on MK-801-induced amnesia: not active
Male BALB/c mice [7]
  effect on deficit in novel object recognition: not statistically effective

## Fc1ccc2c(CCNCc3cccc(OCC(F)(F)C(F)F)c3)c[nH]c2c1 [Lu AE58054]
5-HT1B receptor; Table 2
  Ki: > 10 µM
5-HT2B receptor; Table 2
  Ki: > 4.1 µM
5-HT7 receptor [8]; Table 2
  Ki: > 10 µM
5-HT7 receptor [8]
  binding affinity: very low, if any
5-HT1A receptor
  Ki: 2.3 µM
5-HT2A receptor [9]; Table 2
  Ki: 0.083 µM
5-HT2C receptor [10]; Table 2
  Ki: 0.25 µM

## O=S(=O)(c1ccccc1)c1cnc2c(N3CCNCC3)cccc2c1 [SB-742457]
5-HT1B receptor; at 1μM
  radioligand displacement: 86%
Male BALB/c mice [5]
  effect on deficit in novel object recognition: not statistically effective
5-HT2B receptor; at 1μM
  radioligand displacement: 88%
5-HT7 receptor [11]
  IC50: 1.27 µM
Male BALB/c mice [12]
  effective dose range, scopolamine-induced amnesia passive avoidance: 0.5 to 4.5 mg/kg
Male BALB/c mice [7]
  effect on deficit in novel object recognition: not statistically effective
Male BALB/c mice [13]
  preventative effect: very mild preventative effect
5-HT7 receptor [8]; at 1μM
  binding inhibition: ~25%
5-HT2A receptor [9]; at 1μM
  radioligand displacement: 91%
5-HT2C receptor [10]; at 1μM
  radioligand displacement: 85%

## Cc1ccc2c(c1)c1c(n2CC(O)c2ccccc2)CCN(C)C1 (centres unmarked) [M1, 2-(2,8-dimethyl-1,2,3,4-tetrahydro-pyrido[[4,3-b]]indol-5-yl)-1-phenyl-ethan-ol]
hERG potassium channel
  IC50: 1.63 µM
5-HT2C receptor [14]
  lower affinity compared to AVN-101: 7 fold
5-HT7 receptor [11]
  Ki: 0.00772 µM
5-HT3 receptor
  interaction: Neither AVN-101 nor its metabolites, M1 and M2, seem to interact
5-HT4 receptor
  interaction: Neither AVN-101 nor its metabolites, M1 and M2, seem to interact
Adrenergic α2A
  lower affinity compared to AVN-101: 3 fold
5-HT2A receptor [15]
  lower affinity compared to AVN-101: 2 fold
5-HT6 receptor
  lower affinity compared to AVN-101: 4 fold
Adrenergic α1A
  affinity compared to AVN-101: practically same affinity
Male BALB/c mice [2]
  locomotion (total number of arm visits): some reduction in mice locomotor activity
  anxiolytic effect (open/closed arm time and visits, defecations): clear anxiolytic effects
Pharmacokinetics in dogs; M1 PO 5 mg/kg vs IV 1 mg/kg
  Fabs: 8.4%
Pharmacokinetics in dogs; after AVN-101 IV 2 mg/kg
  AUC0 - >∞: 264.6 ng·min/mL
  Cmax: 5.7 ng/mL
  T1/2: 0.857 h
  Tmax: 0.083 h
Pharmacokinetics in dogs; after AVN-101 PO 10 mg/kg
  AUC0 - >∞: 8,995 min×ng/mL
  Cmax: 30.1 ng/mL
  T1/2: 2.582 h
  Tmax: 1 h
Pharmacokinetics in dogs; after M1 IV 1 mg/kg
  AUC0 - >∞: 25,894 min×ng/mL
  Cmax: 4,550 ng/mL
  T1/2: 0.958 h
  Tmax: 0.017 h
Pharmacokinetics in dogs; after M1 PO 5 mg/kg
  AUC0 - >∞: 10,828 min×ng/mL
  Cmax: 43 ng/mL
  T1/2: 2.308 h
  Tmax: 2 h
[16]; AVN-101 PO 2 mg
  AUC0 - >∞: 0.22 ± 0.116 ng·h/mL
  Cmax: 0.0561 ± 0.0182 ng/mL
  T1/2: 2.49 ± 1.2 h
[16]; AVN-101 PO 4 mg
  AUC0 - >∞: 0.555 ± 0.297 ng·h/mL
  Cmax: 0.112 ± 0.0381 ng/mL
  T1/2: 2.48 ± 1.27 h
[16]; AVN-101 PO 10 mg
  AUC0 - >∞: 1.41 ± 0.688 ng·h/mL
  Cmax: 0.292 ± 0.176 ng/mL
  T1/2: 2.8 ± 1.71 h
[16]; AVN-101 PO 20 mg
  AUC0 - >∞: 3.1 ± 0.87 ng·h/mL
  Cmax: 0.635 ± 0.311 ng/mL
  T1/2: 3.85 ± 0.56 h
[16]; after PO AVN-101
  Tmax: around 1 h
Histamine H1 receptor
  Ki: ~0.048 µM
  lower affinity compared to AVN-101: 83 fold
Histamine H2 receptor
  lower affinity compared to AVN-101: 9 fold
